Columns and labels:
[1] = Therapeutic effect against P388 leukemia in mice on days 1, 5 and 9 after administration of 1.6 mg/kg dose expressed as median survival time of treated and control mice (in vivo); assay type: organism-based; design: dose 1.6 mg/kg; conditions: mouse
How it was run: (§1)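 DBA2 mice implanted ip with 10^6 P388 cells on D0; drug given ip on D1, D5, D9. Groups of 7 treated mice, 10 untreated controls. Mice weighed daily; study ended D45. T/C (%) = median survival time of treated over control group.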

[2] = species: Mus musculus; test: In vitro inhibitory activity against L1210 leukemia cell line; assay type: functional; conditions: read-out: ID50 (the source's name)
How it was run: (§2)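 Exponentially growing cells exposed 3 days to drug at final 10^-9 to 10^-4 M. L1210: RPMI 1640 + 10% FCS, seeded 1.5 × 10^5 cells/mL in flasks. MCF7: DMEM + 10% FCS, 10^5 cells/well in 6-well plates. Growth and viability by trypan blue counting; ID50 = concentration inhibiting growth by 50% of control.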

[3] = species: Mus musculus; test: In vitro cytotoxicity against L1210 leukemia cell line; assay type: functional; conditions: read-out: LD50 (the source's name)
How it was run: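 L1210 mouse lymphocytic leukemia cells in RPMI 1640 with 10% (v/v) foetal calf serum, in exponential growth, seeded at 1.5 × 10^5 cells/mL in flasks; drug added at final 10^-9 to 10^-4 M for 3 days. Growth and viability counted by trypan blue staining; ID50 is the concentration inhibiting cell growth by 50% of control.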

[4] = species: Homo sapiens; test: In vitro inhibitory activity against MCF-7 mammary cell line; assay type: functional; conditions: MCF7, read-out: ID50 (the source's name); how it was run: as §2
[5] = tested on: Nucleic Acid; test: Thermal denaturation of calf-thymus DNA was evaluated; assay type: functional; conditions: Bos taurus
How it was run: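 Calf thymus DNA (% GC 42) at 2 × 10^-4 M in 0.1 SSC (0.15 M NaCl/0.015 M sodium citrate, pH 7.0). Six curves at P/DNA = 0, 0.2, 0.4, 0.6, 0.8 and 1. A260 followed from 20 to 95 °C at 1 °C/min in a 10-mm cell. Tm = midpoint of the hyperchromic transition.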

[6] = Therapeutic effect against P388 leukemia in mice on days 1, 5 and 9 after administration of 5 mg/kg dose expressed as median survival time of treated and control mice (in vivo); assay type: organism-based; design: dose 5 mg/kg; conditions: mouse; how it was run: as §1
[7] = Therapeutic effect against P388 leukemia in mice on days 1, 5 and 9 after administration of 25 mg/kg dose expressed as median survival time of treated and control mice (in vivo); assay type: organism-based; design: dose 25 mg/kg; conditions: mouse; how it was run: as §1
[8] = Therapeutic effect against P388 leukemia in mice on days 1, 5 and 9 after administration of 10 mg/kg dose expressed as median survival time of treated and control mice (in vivo); assay type: organism-based; design: dose 10 mg/kg; conditions: mouse; how it was run: as §1

SMILES	IC50 [2]	CC50 [3]	IC50 [4]	ΔTm [5]	also measured
O=C1c2c(O)ccc(O)c2C(=O)c2c(NCCNCCO)ccc(NCCNCCO)c21 [MITOXANTRONE]	0.007 µM	0.007 µM	0.27 µM	15.9 °C	T/C [1]: 190
NCC(=O)NCC(=O)N[C@@H](Cc1c[nH]cn1)C(=O)NCCNc1ccc(NCCNC(=O)[C@H](Cc2c[nH]cn2)NC(=O)CNC(=O)CN)c2c1C(=O)c1c(O)ccc(O)c1C2=O [listing 1 of 2 here]	–	–	–	–	T/C [6]: 140; T/C [7]: 230; T/C [8]: 150
NCC(=O)NCC(=O)N[C@@H](Cc1c[nH]cn1)C(=O)NCCNc1ccc(NCCNC(=O)[C@H](Cc2c[nH]cn2)NC(=O)CNC(=O)CN)c2c1C(=O)c1c(O)ccc(O)c1C2=O [listing 2 of 2 here]	0.05 µM	0.07 µM	0.8 µM	–	–
NCC(=O)NCC(=O)N[C@@H](Cc1c[nH]cn1)C(=O)NCCNc1ccc(NCCNC(=O)[C@@H](Cc2c[nH]cn2)NC(=O)CNC(=O)CN)c2c1C(=O)c1c(O)ccc(O)c1C2=O	–	–	–	17.1 °C	–
NCCCC(NC(=O)[C@@H](Cc1c[nH]cn1)NC(=O)CNc1ccc(O)c2c1C(=O)c1c(O)ccc(O)c1C2=O)C(=O)O (stereo partly drawn)	–	–	–	11.3 °C	–

Reference: ChEMBL document CHEMBL1126952, “Synthesis and antitumor properties of an anthraquinone bisubstituted by the copper chelating peptide Gly-Gly-L-His” (J Med Chem, 1993)
